The nature of data set [1]: Selectivity index, ratio of IC50 for mouse J774.2 cells to IC50 for axenic amastigote form of Leishmania braziliensis MHOM/BR/1975/M2904. The format is toxicity. The gist of the method:
(§1)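 Axenic amastigotes obtained by 3-day promastigote transformation in supplemented M199 + 10% heat-inactivated FCS, pH 5.4, 37 °C. […] Host toxicity: J774.2, 72 h, PI/FDA flow cytometry. SI = macrophage IC50/axenic amastigote IC50; ratio is compound SI over Glucantime SI.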

A short description of data set [2]: Ratio of compound selectivity index to glucantime selectivity index for axenic amastigote form of Leishmania braziliensis MHOM/BR/1975/M2904 over mouse J774.2 cells. The gist of the method: as §1
Data set [3] concerns Leishmania infantum. As to the kind of experiment: Antileishmanial activity against amastigote form of Leishmania infantum MCAN/ES/2001/UCM-10 infected in J774.2 cells after 72 hrs by haemocytometric analysis. Format: functional, organism-based. The method, boiled down:
(§2)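 J774.2 macrophages grown in MEM with 2 mM glutamine and 20% inactivated FCS at 37 °C in 5% CO2. Infected with stationary-phase promastigotes at 10:1 for 24 h, then washed free of non-phagocytosed parasites. Compounds at 1, 10, 25, 50 and 100 for 72 h. Amastigotes counted on methanol-fixed, Giemsa-stained preparations and % reduction taken vs untreated. IC50 by linear regression of Kc values; three separate determinations.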

Data set [4] relates to Leishmania braziliensis. As to the kind of experiment: Antileishmanial activity against promastigote form of Leishmania braziliensis MHOM/BR/1975/M2904 assessed as electro-dense vesicles at IC25 concentration after 96 hrs by MET microscopic analysis. The format is functional. The following applies: MHOM/BR/75/M2904. The gist of the method: (§3)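 Promastigotes at 5 × 10^5 cells/mL in MTL medium with compound at IC25 for 96 h. Ultrastructure examined by transmission electron microscopy against untreated control parasites.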

Data set [5] in a line: Selectivity index, ratio of IC50 for mouse J774.2 cells to IC50 for amastigote form of Leishmania infantum MCAN/ES/2001/UCM-10 infected in J774.2 cells. Format: toxicity, cell-based. The method, boiled down:
(§4)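 J774.2 macrophages in MEM + 2 mM glutamine + 20% inactivated FCS were infected with stationary-phase promastigotes (10:1) for 24 h at 37 °C, 5% CO2. After washing, compounds were added at […] for 72 h. Amastigote reduction was scored in methanol-fixed, Giemsa-stained preparations; IC50 by regression; triplicates. SI = J774.2 IC50 (72 h flow cytometry)/amastigote IC50; ratio is versus Glucantime SI.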

A short description of data set [6]: Ratio of compound selectivity index to glucantime selectivity index for amastigote form of Leishmania infantum MCAN/ES/2001/UCM-10 infected in J774.2 cells over mouse J774.2 cells. The gist of the method:
as §4

For data set [7], the system named is Leishmania braziliensis. Description: Antileishmanial activity against axenic amastigote form of Leishmania braziliensis MHOM/BR/1975/M2904 after 72 hrs by haemocytometric analysis. The format is functional, MHOM/BR/75/M2904. The method, boiled down:
(§5)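 Axenic amastigotes made by culturing promastigotes 3 days at 37 °C in M199 with 10% heat-inactivated FCS plus organic acids, amino acids, sucrose, bicarbonate, MES, haemin and gentamicin, pH 5.4. Compound effect counted in a Neubauer haemocytometer chamber. IC50 by linear regression of Kc values at 1, 10, 25, 50 and 100.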

The subject of data set [8] is Leishmania braziliensis. As to the kind of experiment: Antileishmanial activity against promastigote form of Leishmania braziliensis MHOM/BR/1975/M2904 assessed as mortality at IC25 concentration after 96 hrs by MET microscopic analysis. The following applies: MHOM/BR/75/M2904. Format: functional. The gist of the method: as §3
Data set [9] is described as follows: Ratio of compound selectivity index to glucantime selectivity index for promastigote form of Leishmania infantum MCAN/ES/2001/UCM-10 over mouse J774.2 cells. The gist of the method: (§6)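 J774.2 toxicity: 72 h at the same concentrations, viability by flow cytometry with propidium iodide/fluorescein diacetate; IC50 by linear regression. SI = macrophage IC50/parasite IC50; ratio is compound SI over Glucantime SI.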

The test system of data set [10] is Leishmania braziliensis. As to the kind of experiment: Antileishmanial activity against promastigote form of Leishmania braziliensis MHOM/BR/1975/M2904 assessed as empty cytoplasmic at IC25 concentration after 96 hrs by MET microscopic analysis. The format is functional. The following applies: MHOM/BR/75/M2904. The gist of the method:
as §3

Data set [11] has as its system Leishmania braziliensis. As to the kind of experiment: Antileishmanial activity against amastigote form of Leishmania braziliensis MHOM/BR/1975/M2904 infected in J774.2 cells after 72 hrs by haemocytometric analysis. The format is functional, cell-based, MHOM/BR/75/M2904. The method, boiled down:
as §2

The test system of data set [12] is Leishmania infantum. As to the kind of experiment: Antileishmanial activity against promastigote form of Leishmania infantum MCAN/ES/2001/UCM-10 after 72 hrs by haemocytometric analysis. The format is functional, organism-based. The method, boiled down: (§7)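 Promastigotes grown at 28 °C in MTL medium with 10% inactivated FCS. Compounds in DMSO (0.1%), diluted in culture medium to 100, 50, 25, 10 and 1. Cells counted at 72 h in a Neubauer haemocytometric chamber. IC50 (50% inhibition) by linear regression of Kc values.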

Data set [13] can be described thus: Selectivity index, ratio of IC50 for mouse J774.2 cells to IC50 for axenic amastigote form of Leishmania infantum MCAN/ES/2001/UCM-10. Format: toxicity. The gist of the method:
as §1

Data set [14] is described as follows: Ratio of compound selectivity index to glucantime selectivity index for axenic amastigote form of Leishmania infantum MCAN/ES/2001/UCM-10 over mouse J774.2 cells. The gist of the method:
as §1

A further data set relates to J774.2. Description: Cytotoxicity against mouse J774.2 cells after 72 hrs by PI-staining based flow cytometric analysis. Format: cell-based. The following applies: J774.2, 72 h. The gist of the method: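 J774.2 macrophages (ECACC 91051511, female BALB/c mouse tumour) treated 72 h with 100, 50, 25, 10 and 1 of compound. Propidium iodide then fluorescein diacetate each added for 10 min at 28 °C in the dark. Cells pelleted at 400g, washed in PBS and analysed by flow cytometry. Viability % vs control; IC50 by linear regression of Kc values.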
(A flow cytometer gives signals particle by particle.)

Data set [15] is described as follows: Selectivity index, ratio of IC50 for mouse J774.2 cells to IC50 for promastigote form of Leishmania infantum MCAN/ES/2001/UCM-10. Format: toxicity. The method, boiled down:
as §6

Data set [16] deals with Leishmania braziliensis. Description: Antileishmanial activity against promastigote form of Leishmania braziliensis MHOM/BR/1975/M2904 assessed as cytoplasmic alterations at IC25 concentration after 96 hrs by MET microscopic analysis. Format: functional. The following applies: MHOM/BR/75/M2904. The gist of the method:
as §3

Data set [17] can be described thus: Selectivity index, ratio of IC50 for mouse J774.2 cells to IC50 for amastigote form of Leishmania braziliensis MHOM/BR/1975/M2904 infected in J774.2 cells. Format: toxicity, cell-based. The gist of the method:
as §4

The nature of data set [18]: Ratio of compound selectivity index to glucantime selectivity index for amastigote form of Leishmania braziliensis MHOM/BR/1975/M2904 infected in J774.2 cells over mouse J774.2 cells. The gist of the method: as §4
Data set [19] is described as follows: Ratio of compound selectivity index to glucantime selectivity index for promastigote form of Leishmania braziliensis MHOM/BR/1975/M2904 over mouse J774.2 cells.
In data set [20] the test system is Leishmania braziliensis. As to the kind of experiment: Antileishmanial activity against promastigote form of Leishmania braziliensis MHOM/BR/1975/M2904 after 72 hrs by haemocytometric analysis. Format: functional. The following applies: MHOM/BR/75/M2904, 72 h. The gist of the method:
as §7

Data set [21] deals with Leishmania infantum. As to the kind of experiment: Antileishmanial activity against axenic amastigote form of Leishmania infantum MCAN/ES/2001/UCM-10 after 72 hrs by haemocytometric analysis. The format is functional, organism-based. The method, boiled down:
as §5

Data set [22] in a line: Selectivity index, ratio of IC50 for mouse J774.2 cells to IC50 for promastigote form of Leishmania braziliensis MHOM/BR/1975/M2904. Format: toxicity.
The test system of data set [23] is Leishmania infantum. Description: Antileishmanial activity against promastigote form of Leishmania infantum MCAN/ES/2001/UCM-10 infected in J774.2 cells assessed as inhibition of infection in host cells at IC25 concentration incubated for 12 hrs followed by compound washout measured after 48 hrs by microscopic analysis. Format: functional. The method, boiled down:
(§8)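 J774.2 cells seeded at 1 × 10^4 cells/well on coverslips and cultured 2 days. Infected with promastigotes at 10:1 with drug at IC25 added immediately, for 12 h at 37 °C in 5% CO2. Parasites and drug washed out, then grown 10 days with washing and fresh medium every 48 h. On methanol-fixed, Giemsa-stained slides, % infected cells and amastigotes per infected cell scored from more than 200 host cells. Three determinations.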

The test system of data set [24] is Leishmania infantum. As to the kind of experiment: Antileishmanial activity against promastigote form of Leishmania infantum MCAN/ES/2001/UCM-10 infected in J774.2 cells assessed as inhibition of number of amastigotes per host cell at IC25 concentration incubated for 12 hrs followed by compound washout measured after 48 hrs by microscopic analysis. Format: functional. The method, boiled down:
as §8

Data set [25] has as its system Leishmania braziliensis. As to the kind of experiment: Antileishmanial activity against promastigote form of […] Leishmania braziliensis MHOM/BR/1975/M2904 infected in J774.2 cells assessed as inhibition of infection in host cells at IC25 concentration incubated for 12 hrs […] by microscopic analysis. Format: functional. The following applies: MHOM/BR/75/M2904.

Data set [26] deals with Leishmania braziliensis. Description: Antileishmanial activity against promastigote form of […] MHOM/BR/1975/M2904 infected in J774.2 cells assessed as inhibition of number of amastigotes per host cell at IC25 concentration incubated for 12 hrs followed by compound washout measured after 48 hrs by microscopic analysis. The following applies: MHOM/BR/75/M2904. Format: functional. The gist of the method: as §8

Setting [27] is: J774.2 cells, read-out: Ratio IC50.
The mark [28] stands for this setting: Leishmania infantum, MCAN/ES/2001/UCM-10, 72 h.

From ChEMBL document CHEMBL2331406, “In vitro activity of scorpiand-like azamacrocycle derivatives in promastigotes and intracellular amastigotes of Leishmania infantum and Leishmania braziliensis” (Eur J Med Chem, 2013) come the findings set out here.

Activity calls are given as the source filed them. The calls are words filed in the database; no cut-off is given here.

The term IC50 denotes the concentration that inhibits the measured activity by half. A high value points to lower potency. By inhibition is commonly meant the relative decrease from the control value, in per cent.

For the compound `Br.NCCCNCCN1CCNCc2cccc(n2)CNCC1`, the selectivity ratio in data set [1] (setting [27]) was found to be 7; in data set [5] (setting [27]) it was 4.9; in [13] (setting [27]), 7.4; in data set [15] (setting [27]), 9.1; in data set [17] (setting [27]), 11.5; in data set [22] (setting [27]) it was 14.2. Besides, the Ratio in [2] was found to be 14; in data set [6], 10; in data set [9], 11; in data set [14], 15; in data set [18] it was 14; in data set [19], 24. Also, the IC50 in the data set with Leishmania infantum [3] (Leishmania infantum, MCAN/ES/2001/UCM-10, J774.2, 72 h) came out at 44.9 µM; in the data set on Leishmania braziliensis [7] (Leishmania braziliensis, MHOM/BR/75/M2904, 72 h) it was 31.4 µM; with Leishmania braziliensis [11] (Leishmania braziliensis, MHOM/BR/75/M2904, J774.2, 72 h), 19.1 µM; with Leishmania infantum [12] (setting [28]) it was 24.2 µM; with J774.2 it was 220 µM; with Leishmania braziliensis [20], 15.5 µM. In addition, the IC50 in the data set on Leishmania infantum [21] (setting [28]) came to 29.8 µM. Moreover, the result in the data set with Leishmania braziliensis [4], with Leishmania braziliensis [8], in the data set with Leishmania braziliensis [10] and with Leishmania braziliensis [16] was Active.

“MEGLUMINE ANTIMONATE [listing 1 of 2 here]”: the inhibition in the data set on Leishmania infantum [23] amounted to 24%; with Leishmania infantum [24], 30%; with Leishmania braziliensis [25], 22%; in the data set on Leishmania braziliensis [26], 37%.

On to “MEGLUMINE ANTIMONATE [listing 2 of 2 here]”, for which the “Ratio IC50” value came to 0.5 in [1]; 0.5 in data set [5]; 0.5 in [13]; 0.8 in [15]; 0.8 in [17]; 0.6 in [22]. Besides, the IC50 in the data set on Leishmania infantum [3] (j774.2) amounted to 30.8 µM; in the data set on Leishmania braziliensis [7] it was 30.9 µM; in the data set with Leishmania braziliensis [11] (j774.2), 19.7 µM; in the data set with Leishmania infantum [12], 18 µM; in the data set on Leishmania infantum [21] it was 31 µM.
